# Compound activity: PubChem, several laboratories
# CHOP inh = inhibitors of CHOP promoter induction, primary screen, cell-based, unfolded protein response, luciferase reporter | CHO-K1 CHOP-promoter luciferase, tunicamycin-induced, 15-18 h | inhibition, % at 10 µM | hit rate 3.8% among 220,000;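 active = compounds that reduced the stress-induced luciferase reporter signal by more than about 70% of percent inhibition, limit read from the data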;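 also: 0% = tunicamycin plus vehicle and 100% = wells without tunicamycin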
# UPR XBP1 act = activators of adaptive XBP1 UPR arm, primary screen, cell-based, CHO-XBP1 luciferase reporter, luminescence, uHTS | IRE1-XBP1 UPR activation; percent of tunicamycin response, DMSO as zero | activation, % at 20 µM | hit rate 0.33% among 330,000;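 active = versus positive control, 20 µM dose yields 30% or more activation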;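 also: 100% = tunicamycin at 10 µg/mL and 0% = DMSO only wells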
#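 incubation = overnight seeding at 37 °C, 6 h compound treatment at 37 °C | assay system = CHO-XBP1 cells stably carrying IRE1-XBP1-driven luciferase reporter | input = 1000 cells per well | detection = luciferase luminescence | dosing = single point, 20 µM final compound, 1% DMSO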
# A1 inh = caspase 3/7 activation in MEF A1-2A-BIM cells, primary screen, A1 inhibitor project, cell-based, luminescence, HTS. Caspase-Glo 3/7 luminescence, 3 h; percent of clofoctol response, vehicle zero. caspase activation, % (test concentration not listed). hit rate 0.066% among 330,000. AID 2462, 2010;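 active = over half of replicate activation scores above 10%, or exactly half above 10 with the replicate mean above 10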
# UPR CHOP act = activators of apoptotic CHOP UPR arm, primary screen, cell-based, CHO-CHOP luciferase reporter, luminescence, uHTS | activation, % at 10 µM | AID 449763, 2010 | UPR activation; percent of tunicamycin response over DMSO baseline | hit rate 0.34% among 330,000;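 active = at 10 µM dose, activation of 40% or more, normalized to positive control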;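 also: 100% = tunicamycin at 10 µg/mL and 0% = DMSO alone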
#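 System: CHO CHOP reporter cells. Amount: 500 cells per well. Buffer or medium: F12 medium, 10% FBS. Compound dosing: one dose, 10 µM in 0.5% DMSO. Incubation: 6 h compound exposure at 37 °C after overnight seeding. Technique: Steady-Glo luciferase luminescence. Benchmarks: tunicamycin and DMSO controls.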
# Active calls of the source: *; nt = no result given. This is one part of a sample in which hits are shown more often than they occur.
SMILES,CHOP inh,UPR XBP1 act,A1 inh,UPR CHOP act
CCCN(CC(=O)Nc1ccc(C)cc1Br)CC(=O)Nc1ccc(F)c(F)c1F,72*,-2,0,1
COc1ccc(CNC(=O)COC(=O)c2cccs2)cc1,nt,3,0,3
Cc1ccc(NC(=O)COC(=O)COc2cccc3c2OC(C)(C)C3)cc1S(=O)(=O)N1CCOCC1,nt,2,-1,-1
Cc1ccc(C(=O)c2coc3ccc(O)cc23)cc1,nt,-3,-13,0
Cc1ccccc1/C=C\c1nc2ccccc2c(=O)[nH]1,84*,-3,-7,3
O=C(Oc1ccc(/C=N/Nc2ccccc2)cc1)c1ccccc1,5,6,-4,1
C=CCOc1nc2c(c(=O)n(C)c(=O)n2C)n1Cc1c(Cl)cccc1Cl,86*,4,0,-2
Cc1nc2ccc(NC(=O)CCS(=O)(=O)c3ccccc3)cc2s1,-11,0,0,2
CCOc1nc2c(c(=O)n(C)c(=O)n2C)n1Cc1ccccc1Cl,31,-3,0,1
CC(C)(C)C1CCc2onc(C(=O)Nc3cccnc3)c2C1 (stereo not given),48,6,0,2
Cc1ccc(S(=O)(=O)n2nc(OC(=O)c3ccccc3C)cc2N)cc1,nt,-7,1,1
COc1ccc(NC(=O)C2CCCC2)cc1S(=O)(=O)N1CCOCC1,nt,0,0,-1
CC(C)(C)c1ccc(/C=N/NC(=S)NC2CCCCC2)cc1,72*,6,0,0
CCOc1ccc(N(CC(=O)Nc2ccccc2C)S(=O)(=O)c2c(C)noc2C)cc1,nt,0,0,-2
Cc1cccc(OCC(=O)Nc2ccc3c4c(cccc24)CC3)c1C,-31,3,1,3
Cc1onc(-c2ccccc2)c1C(=O)n1nnc2ccccc21,-43,-3,0,0
CCOC(=O)N1CCN(CC(=O)Nc2ccc(Oc3ccccc3)cc2)CC1,82*,1,0,2
CO/N=C(\c1nonc1N)N1CCN(c2ccc([N+](=O)[O-])cc2Cl)CC1,73*,-1,0,-1
CC(C)(C)NC(=O)CN(C(=O)Cn1nnc(-c2ccc(Cl)cc2)n1)C1CCN(Cc2ccccc2)CC1,72*,-1,1,4
Cc1ccc(S(=O)(=O)N(C)Cc2nc(-c3ccc(Br)cc3)no2)cc1,83*,0,-1,-1
CCCn1c(Cc2ccccc2)nnc1SC(C)C(=O)NC1CC1 (stereo not given),nt,-1,2,1
COC(=O)N/N=C/c1ccc(-c2cc(Cl)ccc2Cl)o1,-32,-2,2,0
Cc1cc2ncn(C(=O)c3c(-c4ccccc4)noc3C)c2cc1C,72*,-3,-1,0
CC1CCCC(NC(=O)c2cn(C)c3ccc(S(=O)(=O)N4CCCC4)cc3c2=O)C1C (stereo not given),80*,0,0,-1
O=c1oc2cc(OCc3ccc([N+](=O)[O-])cc3)ccc2c2c1CCCC2,77*,27,-2,11
SMILES,CHOP inh,UPR XBP1 act,A1 inh,UPR CHOP act
Cc1cccc(N=C2NC(=O)S/C2=C\c2ccco2)c1,72*,-2,0,-1
OCCN(Cc1ccccc1)CC(O)COc1ccc(-c2ccccc2)cc1 (stereo not given),76*,2,0,9
Cc1cccc(C)c1OCC(O)CN(Cc1ccccc1O)C1CCCCC1 (stereo not given),85*,-4,0,0
COc1ccccc1CCCNC(=O)C1CCC(=O)N(CCc2ccc(Cl)cc2)C1 (stereo not given),nt,-3,0,2
CCCCOc1ccc(/C=C/C(=O)Nc2ccc([N+](=O)[O-])cc2C)cc1,80*,1,0,-1
O=C(Sc1cccc2cccnc12)c1ccccc1Br,nt,0,0,62*
Cc1ccc(C)c(OCC(O)CN2CCC(CN3C(=O)c4cccc5cccc(c45)C3=O)CC2)c1 (stereo not given),76*,-3,-1,3
O=C(CSc1nc2ccccc2o1)Nc1nc2ccc(Br)cc2s1,93*,3,2,2
CC(=O)Nc1ccc(NC(=O)Cc2ccc(-c3ccccc3)cc2)cc1,nt,-2,0,0
Cc1cc(Cl)c(OCCCSc2nc(C)cc(=O)[nH]2)c(Br)c1,86*,-2,0,-1
CCOc1ccc(N(CC(=O)Nc2ccc(C)c(C)c2)S(=O)(=O)c2c(C)noc2C)cc1,76*,-5,1,-2
CC1CCN(S(=O)(=O)c2ccc(Br)s2)CC1,75*,-1,1,0
CCCc1nc2sc(C(=O)OCC)c(N)c2c2c1COC(C)(C)C2,81*,-3,-1,3
O=c1[nH]c(/C(Cl)=C/c2c(F)cccc2Cl)nc2cc(Cl)ccc12,79*,4,-2,2
FC(F)(F)c1cccc(NC(=S)NC2CCCC2)c1,11,1,0,0
O=C(CCN1CCCCC1)c1ccccc1,-11,-3,-1,0
COc1ccc(Cl)c(N2CCN(CCCNC(=O)Nc3ccc(C)cc3)CC2)c1,83*,-4,0,-4
CCCCn1c(=N)n(CC(=O)c2ccc([N+](=O)[O-])cc2)c2ccccc21,33,3,2,0
C/C=C/Cn1c(SC)nc2c1c(=O)[nH]c(=O)n2C,9,4,0,-3
COc1ccc(OCc2cc(C(=O)NCCN3CCCc4ccccc43)no2)c(Cl)c1,nt,-6,0,4
Cc1ccc(N=Cc2cc3c(cc2[N+](=O)[O-])OCO3)cc1[N+](=O)[O-],nt,2,0,4
CCOC(=O)c1c(CN2CCN(C)CC2)oc2ccc(OC)cc12,-2,-3,1,0
CC(=O)N1N=C(c2ccco2)CC1c1cccs1 (stereo not given),-2,-1,0,-1
Cc1nc(N)nc(N)c1/C=C/C(C)(C)c1ccc(Cl)cc1,77*,nt,nt,nt
O=C(Nc1ccc2oc(-c3cccc(F)c3)nc2c1)c1ccccc1F,73*,10,1,7
CCOC(=O)c1nc(C)sc1-c1ccnn1S(=O)(=O)c1ccc(C)cc1,8,6,0,1
COc1ccccc1C(=O)N=Nc1c(O)[nH]c2ccc([N+](=O)[O-])cc12,-26,nt,nt,nt
CC(Sc1nc(-c2ccccc2)cc(C(F)(F)F)n1)C(=O)N1CCOCC1 (stereo not given),-3,-1,0,-1
CCC1(CC)NC(=O)N(CC(=O)OCC(=O)Nc2ccc(OC(F)(F)F)cc2)C1=O,nt,2,0,2
